ChEMBL document CHEMBL2163282, “Discovery and characterization of AZD9272 and AZD6538-Two novel mGluR5 negative allosteric modulators selected for clinical development” (Bioorg Med Chem Lett, 2012)
Activity calls are given as the source filed them. The calls are words filed in the database; no cut-off is given here.

Columns and labels:
[1] = biological target: Metabotropic glutamate receptor 4 (Homo sapiens) (UniProt Q14833); assay: Positive allosteric modulation of mGluR4 assessed as effect on intracellular Ca2+ level up to 30 uM by cell based FLIPR assay; assay type: functional
Procedure, shortened: (§1)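 Each of the seven other mGluR subtypes was tested at concentrations up to 30 µM. Agonist, antagonist and positive allosteric modulator modes were each assessed. Read-out was the change in intracellular Ca2+ on FLIPR.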

[2] = biological target: Metabotropic glutamate receptor 3 (Homo sapiens) (UniProt Q14832); assay: Antagonist activity at mGluR3 assessed as effect on intracellular Ca2+ level up to 30 uM by cell based FLIPR assay; assay type: functional; procedure, shortened: as §1
[3] = biological target: T1, Metabotropic glutamate receptor 5 (Homo sapiens, UniProt P41594); assay: Negative allosteric modulation of human recombinant mGluR5 expressed in HEK293 cells expressing GLAST assessed as inhibition of ATP-induced intracellular Ca2+ level at 10 uM after 30 mins by FLIPR assay; assay type: functional, cell-based
Procedure, shortened: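 FLIPR intracellular Ca2+ readout in background GHEK cells (HEK293 with glutamate/aspartate transporter, lacking mGluR5), stimulated with 10 µM ATP; test compound at 10 µM to check off-target inhibition.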

[4] = biological target: T1, Metabotropic glutamate receptor 5; assay: Negative allosteric modulation of human recombinant mGluR5 expressed in HEK293 cells expressing GLAST assessed as inhibition of DHPG-induced intracellular Ca2+ level after 30 mins by FLIPR assay
[5] = biological target: Metabotropic glutamate receptor 8 (Homo sapiens) (UniProt O00222); assay: Positive allosteric modulation of mGluR8 assessed as effect on intracellular Ca2+ level up to 30 uM by cell based FLIPR assay; assay type: functional; procedure, shortened: as §1
[6] = biological target: Metabotropic glutamate receptor 1 (Homo sapiens) (UniProt Q13255); assay: Positive allosteric modulation of mGluR1 assessed as effect on intracellular Ca2+ level up to 30 uM by cell based FLIPR assay; assay type: functional; procedure, shortened: as §1
[7] = biological target: Metabotropic glutamate receptor 7 (Homo sapiens) (UniProt Q14831); assay: Positive allosteric modulation of mGluR7 assessed as effect on intracellular Ca2+ level up to 30 uM by cell based FLIPR assay; assay type: functional; procedure, shortened: as §1
[8] = biological target: Metabotropic glutamate receptor 7 (Homo sapiens) (UniProt Q14831); assay: Agonist activity at mGluR7 assessed as effect on intracellular Ca2+ level up to 30 uM by cell based FLIPR assay; assay type: functional; procedure, shortened: as §1
[9] = biological target: Metabotropic glutamate receptor 3 (Homo sapiens) (UniProt Q14832); assay: Positive allosteric modulation of mGluR3 assessed as effect on intracellular Ca2+ level up to 30 uM by cell based FLIPR assay; assay type: functional; procedure, shortened: as §1
[10] = biological target: Metabotropic glutamate receptor 5 (Rattus norvegicus) (UniProt P31424); assay: Negative allosteric modulation of rat recombinant mGluR5 expressed in HEK293 cells expressing GLAST assessed as inhibition of DHPG-induced intracellular Ca2+ level at 0.001 to 3 uM after 30 mins by FLIPR assay; assay type: functional, cell-based
[11] = biological target: Metabotropic glutamate receptor 4 (Homo sapiens) (UniProt Q14833); assay: Agonist activity at mGluR4 assessed as effect on intracellular Ca2+ level up to 30 uM by cell based FLIPR assay; assay type: functional; procedure, shortened: as §1
[12] = biological target: Metabotropic glutamate receptor 5 (Rattus norvegicus) (UniProt P31424); assay: (§2) Negative allosteric modulation of rat recombinant mGluR5 expressed in HEK293 cells expressing GLAST assessed as inhibition of DHPG-induced intracellular Ca2+ level after 30 mins by FLIPR assay; assay type: functional, cell-based
Procedure, shortened: (§3)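 Human or rat mGluR5 expressed recombinantly in HEK293 cells that constitutively express the glutamate/aspartate transporter (mGluR5-GHEK). Intracellular Ca2+ rise evoked by DHPG was read on FLIPR. Potency was taken from test-compound inhibition of that response. Mean of 3 separate experiments.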

[13] = biological target: Metabotropic glutamate receptor 5 (Rattus norvegicus, UniProt P31424); assay: as §2; assay type: functional, cell-based; procedure, shortened: as §3
[14] = biological target: T1, Metabotropic glutamate receptor 5; assay: Noncompetitive inhibition of human mGluR5 expressed in HEK cells assessed as inhibition of DHPG-induced intracellular Ca2+ level at 10 to 300 nM after 30 mins by FLIPR assay; assay type: functional, cell-based; conditions: HEK293
Procedure, shortened: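 Human mGluR5-GHEK cells on FLIPR: DHPG concentration–response curves run at increasing modulator concentrations, intracellular Ca2+ read-out; shifts in DHPG potency and maximal response evaluated for non-competitive interaction.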

[15] = biological target: Metabotropic glutamate receptor 6 (Homo sapiens) (UniProt O15303); assay: Antagonist activity at mGluR6 assessed as effect on intracellular Ca2+ level up to 30 uM by cell based FLIPR assay; assay type: functional; procedure, shortened: as §1
[16] = Intrinsic clearance in rat liver microsomes; assay type: ADME, Microsome; conditions: read-out: CLH
Procedure, shortened: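 Intrinsic clearance was determined in human or rat microsomes and expressed per min per mg protein.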

[17] = biological target: Metabotropic glutamate receptor 1 (Homo sapiens) (UniProt Q13255); assay: Agonist activity at mGluR1 assessed as effect on intracellular Ca2+ level up to 30 uM by cell based FLIPR assay; assay type: functional; procedure, shortened: as §1
[18] = biological target: Metabotropic glutamate receptor 2 (Homo sapiens) (UniProt Q14416); assay: Agonist activity at mGluR2 assessed as effect on intracellular Ca2+ level up to 30 uM by cell based FLIPR assay; assay type: functional; procedure, shortened: as §1
[19] = biological target: T1, Metabotropic glutamate receptor 5; assay: Negative allosteric modulation of human recombinant mGluR5 expressed in HEK293 cells expressing GLAST assessed as inhibition of glutamate-stimulated IP accumulation incubated for 10 mins prior to glutamate challenge measured 30 mins post glutamate challenge by scintillation counter in presence of [3H]myo-inositol; assay type: functional, cell-based
[20] = biological target: T1, Metabotropic glutamate receptor 5; assay: Negative allosteric modulation of human recombinant mGluR5 expressed in HEK293 cells expressing GLAST assessed as inhibition of DHPG-induced intracellular Ca2+ level after 30 mins by FLIPR assay
[21] = biological target: Metabotropic glutamate receptor 4 (Homo sapiens) (UniProt Q14833); assay: Antagonist activity at mGluR4 assessed as effect on intracellular Ca2+ level up to 30 uM by cell based FLIPR assay; assay type: functional; procedure, shortened: as §1
[22] = biological target: Metabotropic glutamate receptor 6 (Homo sapiens) (UniProt O15303); assay: Positive allosteric modulation of mGluR6 assessed as effect on intracellular Ca2+ level up to 30 uM by cell based FLIPR assay; assay type: functional; procedure, shortened: as §1
[23] = Tmax in Sprague-Dawley rat at 3 umol/kg, po; assay type: ADME, organism-based; conditions: in vivo
Procedure, shortened: (§4)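 Male rats (n = 3) received a single oral dose of 3 µmol/kg. Vehicle was Polyvidon K30 1.7 mg/ml, sodium lauryl sulphate 0.34 mg/ml and glycerin 25.0 mg/ml in water. Plasma levels were measured by liquid–liquid extraction and reversed-phase LC-MS/MS (APCI or ESI).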

[24] = Ratio of drug level in brain to plasma of Sprague-Dawley rat at 3 umol/kg, po; assay type: ADME; conditions: read-out: BPR
Procedure, shortened: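 Rats were given an oral dose of 3 µmol/kg. Total brain exposure was compared with plasma exposure to give a brain-to-plasma ratio.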

[25] = Volume of distribution at steady state in Sprague-Dawley rat at 3 umol/kg, iv; assay type: ADME, organism-based; conditions: in vivo, read-out: Vdss
Procedure, shortened: (§5)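 Male rats (n = 3) received a single intravenous dose of 3 µmol/kg. Vehicle was 40% w/w dimethylacetamide/40% w/w PEG 400/20% w/w water. Plasma drug was measured after liquid–liquid extraction by reversed-phase LC with APCI or ESI tandem MS.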

[26] = biological target: Metabotropic glutamate receptor 3 (Homo sapiens) (UniProt Q14832); assay: Agonist activity at mGluR3 assessed as effect on intracellular Ca2+ level up to 30 uM by cell based FLIPR assay; assay type: functional; procedure, shortened: as §1
[27] = Clearance in Sprague-Dawley rat at 3 umol/kg, iv; assay type: ADME, organism-based; conditions: in vivo; procedure, shortened: as §5
[28] = biological target: Metabotropic glutamate receptor 6 (Homo sapiens) (UniProt O15303); assay: Agonist activity at mGluR6 assessed as effect on intracellular Ca2+ level up to 30 uM by cell based FLIPR assay; assay type: functional; procedure, shortened: as §1
[29] = Cmax in Sprague-Dawley rat at 3 umol/kg, po; assay type: ADME, organism-based; parameters: dose 3 umol/kg, route oral; conditions: in vivo; procedure, shortened: as §4

Chain of Metabotropic glutamate receptor 4 (Homo sapiens) (Q14833 whole entry): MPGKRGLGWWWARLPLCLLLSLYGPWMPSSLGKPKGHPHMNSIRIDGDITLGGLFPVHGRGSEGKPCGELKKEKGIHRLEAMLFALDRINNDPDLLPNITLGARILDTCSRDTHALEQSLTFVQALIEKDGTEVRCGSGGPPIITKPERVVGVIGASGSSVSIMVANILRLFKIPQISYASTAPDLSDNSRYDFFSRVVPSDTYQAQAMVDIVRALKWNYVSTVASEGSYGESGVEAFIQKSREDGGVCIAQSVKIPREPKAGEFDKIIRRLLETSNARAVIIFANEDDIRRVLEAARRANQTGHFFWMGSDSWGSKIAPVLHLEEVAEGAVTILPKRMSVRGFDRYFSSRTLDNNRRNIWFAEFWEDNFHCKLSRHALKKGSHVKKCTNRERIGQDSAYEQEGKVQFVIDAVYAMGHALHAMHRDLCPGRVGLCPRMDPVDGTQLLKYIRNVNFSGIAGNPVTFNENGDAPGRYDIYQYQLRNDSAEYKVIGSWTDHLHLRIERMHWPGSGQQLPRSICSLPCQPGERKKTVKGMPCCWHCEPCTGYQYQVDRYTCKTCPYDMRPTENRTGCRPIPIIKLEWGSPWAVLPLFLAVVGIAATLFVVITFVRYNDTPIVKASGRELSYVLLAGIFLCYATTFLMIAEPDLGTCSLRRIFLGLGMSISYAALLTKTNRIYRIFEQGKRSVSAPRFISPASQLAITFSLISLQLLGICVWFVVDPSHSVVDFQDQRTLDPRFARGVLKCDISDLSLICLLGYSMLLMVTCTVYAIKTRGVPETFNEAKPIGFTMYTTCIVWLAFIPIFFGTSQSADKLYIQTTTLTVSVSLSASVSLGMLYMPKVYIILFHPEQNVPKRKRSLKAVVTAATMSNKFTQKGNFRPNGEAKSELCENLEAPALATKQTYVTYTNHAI
Chain of Metabotropic glutamate receptor 7 (Homo sapiens) (Q14831 whole entry): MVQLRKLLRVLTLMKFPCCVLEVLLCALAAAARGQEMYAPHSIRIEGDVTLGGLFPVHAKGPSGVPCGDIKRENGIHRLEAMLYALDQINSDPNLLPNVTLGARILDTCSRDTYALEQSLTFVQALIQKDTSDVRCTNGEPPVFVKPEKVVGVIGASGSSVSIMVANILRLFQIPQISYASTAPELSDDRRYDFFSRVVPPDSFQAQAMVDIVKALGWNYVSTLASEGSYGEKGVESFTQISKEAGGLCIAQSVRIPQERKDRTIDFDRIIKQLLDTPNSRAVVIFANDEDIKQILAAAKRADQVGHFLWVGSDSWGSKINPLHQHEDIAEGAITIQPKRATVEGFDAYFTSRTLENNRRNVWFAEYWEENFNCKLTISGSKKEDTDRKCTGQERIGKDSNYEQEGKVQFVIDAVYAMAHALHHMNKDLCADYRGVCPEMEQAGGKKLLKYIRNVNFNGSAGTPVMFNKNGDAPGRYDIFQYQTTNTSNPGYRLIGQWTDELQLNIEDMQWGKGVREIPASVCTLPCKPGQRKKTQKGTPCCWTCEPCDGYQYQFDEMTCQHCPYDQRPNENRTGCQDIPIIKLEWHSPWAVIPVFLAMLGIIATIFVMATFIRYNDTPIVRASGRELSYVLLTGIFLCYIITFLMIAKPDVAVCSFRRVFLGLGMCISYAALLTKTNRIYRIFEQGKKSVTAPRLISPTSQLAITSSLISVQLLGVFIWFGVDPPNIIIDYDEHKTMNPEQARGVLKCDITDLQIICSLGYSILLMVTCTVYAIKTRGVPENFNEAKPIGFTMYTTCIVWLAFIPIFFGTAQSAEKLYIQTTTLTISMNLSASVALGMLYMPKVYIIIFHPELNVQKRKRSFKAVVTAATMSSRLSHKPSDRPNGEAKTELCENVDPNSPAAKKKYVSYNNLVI
Chain of Metabotropic glutamate receptor 1 (Homo sapiens) (Q13255 19-1194 limits assumed): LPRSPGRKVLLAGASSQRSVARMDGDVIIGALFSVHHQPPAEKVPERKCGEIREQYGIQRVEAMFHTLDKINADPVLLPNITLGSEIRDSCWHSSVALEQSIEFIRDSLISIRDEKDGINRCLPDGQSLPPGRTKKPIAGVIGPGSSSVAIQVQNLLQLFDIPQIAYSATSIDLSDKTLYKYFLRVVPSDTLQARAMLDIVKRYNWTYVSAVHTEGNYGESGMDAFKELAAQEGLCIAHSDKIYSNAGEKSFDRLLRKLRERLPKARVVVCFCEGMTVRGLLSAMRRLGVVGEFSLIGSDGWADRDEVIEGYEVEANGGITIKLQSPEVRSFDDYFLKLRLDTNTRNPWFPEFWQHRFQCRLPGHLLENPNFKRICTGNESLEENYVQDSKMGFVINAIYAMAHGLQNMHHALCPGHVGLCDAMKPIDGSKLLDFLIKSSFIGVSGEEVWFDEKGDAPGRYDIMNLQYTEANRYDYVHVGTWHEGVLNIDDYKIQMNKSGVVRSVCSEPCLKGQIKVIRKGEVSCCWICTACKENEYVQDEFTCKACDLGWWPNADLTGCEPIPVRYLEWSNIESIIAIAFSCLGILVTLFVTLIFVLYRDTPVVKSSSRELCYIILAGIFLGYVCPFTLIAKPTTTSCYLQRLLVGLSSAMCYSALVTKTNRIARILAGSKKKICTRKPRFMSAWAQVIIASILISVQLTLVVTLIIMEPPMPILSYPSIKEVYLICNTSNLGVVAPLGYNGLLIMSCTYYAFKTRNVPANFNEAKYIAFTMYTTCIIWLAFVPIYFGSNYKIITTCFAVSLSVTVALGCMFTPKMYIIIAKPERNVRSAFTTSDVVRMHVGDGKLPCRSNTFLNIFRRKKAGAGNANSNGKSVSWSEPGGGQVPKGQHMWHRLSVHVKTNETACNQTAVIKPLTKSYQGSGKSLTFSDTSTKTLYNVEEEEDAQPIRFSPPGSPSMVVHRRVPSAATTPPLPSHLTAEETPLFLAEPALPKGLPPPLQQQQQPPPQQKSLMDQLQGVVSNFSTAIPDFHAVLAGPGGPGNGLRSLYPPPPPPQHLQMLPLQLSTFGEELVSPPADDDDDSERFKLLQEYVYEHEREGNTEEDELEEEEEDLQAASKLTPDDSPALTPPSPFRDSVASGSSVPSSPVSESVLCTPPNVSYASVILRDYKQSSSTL
Chain of Metabotropic glutamate receptor 6 (Homo sapiens) (O15303 whole entry): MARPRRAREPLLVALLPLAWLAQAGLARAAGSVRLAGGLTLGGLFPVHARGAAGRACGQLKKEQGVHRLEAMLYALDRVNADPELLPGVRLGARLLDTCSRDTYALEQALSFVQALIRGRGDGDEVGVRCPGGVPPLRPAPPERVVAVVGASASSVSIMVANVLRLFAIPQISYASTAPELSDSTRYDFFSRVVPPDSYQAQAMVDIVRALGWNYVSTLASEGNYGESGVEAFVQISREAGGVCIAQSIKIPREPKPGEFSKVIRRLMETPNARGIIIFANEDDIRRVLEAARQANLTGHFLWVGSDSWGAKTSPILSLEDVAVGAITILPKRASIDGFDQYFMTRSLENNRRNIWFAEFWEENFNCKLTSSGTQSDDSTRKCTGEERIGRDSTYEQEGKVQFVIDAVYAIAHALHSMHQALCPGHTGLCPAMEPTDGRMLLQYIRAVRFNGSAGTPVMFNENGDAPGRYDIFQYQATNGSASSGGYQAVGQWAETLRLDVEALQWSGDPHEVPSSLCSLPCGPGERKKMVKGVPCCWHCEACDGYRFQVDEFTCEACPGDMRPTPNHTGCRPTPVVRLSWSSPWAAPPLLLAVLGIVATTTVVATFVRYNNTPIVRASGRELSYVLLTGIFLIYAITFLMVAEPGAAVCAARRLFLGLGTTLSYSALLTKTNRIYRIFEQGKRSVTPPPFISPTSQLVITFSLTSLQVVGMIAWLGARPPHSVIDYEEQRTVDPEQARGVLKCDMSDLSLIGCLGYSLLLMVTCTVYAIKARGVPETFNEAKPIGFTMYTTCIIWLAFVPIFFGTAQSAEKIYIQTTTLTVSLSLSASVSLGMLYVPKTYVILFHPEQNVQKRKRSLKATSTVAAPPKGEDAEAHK
Chain of Metabotropic glutamate receptor 5 (Rattus norvegicus) (P31424 21-1203 limits assumed): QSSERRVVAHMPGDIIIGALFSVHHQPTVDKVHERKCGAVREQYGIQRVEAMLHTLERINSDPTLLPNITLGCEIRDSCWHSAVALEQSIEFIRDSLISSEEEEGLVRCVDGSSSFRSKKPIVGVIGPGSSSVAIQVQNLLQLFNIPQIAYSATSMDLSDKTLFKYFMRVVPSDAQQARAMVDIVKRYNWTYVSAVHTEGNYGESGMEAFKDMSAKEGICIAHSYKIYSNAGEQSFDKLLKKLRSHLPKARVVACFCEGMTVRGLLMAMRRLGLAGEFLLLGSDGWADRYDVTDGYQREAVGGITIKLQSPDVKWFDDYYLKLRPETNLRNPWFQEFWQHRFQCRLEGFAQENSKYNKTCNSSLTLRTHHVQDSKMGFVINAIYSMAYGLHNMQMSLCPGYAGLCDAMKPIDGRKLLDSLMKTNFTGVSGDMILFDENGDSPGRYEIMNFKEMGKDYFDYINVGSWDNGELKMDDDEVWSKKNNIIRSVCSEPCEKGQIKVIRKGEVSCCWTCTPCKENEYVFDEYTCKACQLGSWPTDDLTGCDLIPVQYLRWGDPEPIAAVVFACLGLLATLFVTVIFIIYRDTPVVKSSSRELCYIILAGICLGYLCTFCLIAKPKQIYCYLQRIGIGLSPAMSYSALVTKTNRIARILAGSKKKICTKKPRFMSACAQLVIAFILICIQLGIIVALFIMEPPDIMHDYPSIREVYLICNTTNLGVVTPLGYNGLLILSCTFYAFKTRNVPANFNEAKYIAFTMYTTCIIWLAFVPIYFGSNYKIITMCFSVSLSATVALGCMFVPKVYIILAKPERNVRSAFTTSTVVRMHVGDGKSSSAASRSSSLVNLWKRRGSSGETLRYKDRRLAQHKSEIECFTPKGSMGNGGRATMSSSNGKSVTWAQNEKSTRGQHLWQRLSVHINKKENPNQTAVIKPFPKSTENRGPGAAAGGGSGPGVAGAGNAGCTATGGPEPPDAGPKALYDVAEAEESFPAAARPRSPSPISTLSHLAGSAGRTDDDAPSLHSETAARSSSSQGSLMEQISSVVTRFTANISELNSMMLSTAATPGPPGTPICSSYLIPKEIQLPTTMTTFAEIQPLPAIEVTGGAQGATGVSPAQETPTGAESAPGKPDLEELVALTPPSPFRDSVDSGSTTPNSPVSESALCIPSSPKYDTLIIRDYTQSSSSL

Row | Activity [1] [%] | inhibition [2] [%] | inhibition [3] | IC50 [4] [nM] | Activity [5] [%] | Activity [6] [%] | Activity [7] [%] | Activity [8] [%] | Activity [9] [%] | inhibition [10] [%] | Activity [11] [%] | inhibition [12] | IC50 [13] [nM] | inhibition [14] | inhibition [15] [%] | microsomal CLint [16] [µL/min/mg] | Activity [17] [%] | Activity [18] [%] | IC50 [19] [nM] | inhibition [19] | SMILES | other results
1 | < 50 | < 50 | inactive | 13.4 | < 50 | < 50 | < 50 | < 50 | < 50 | 100 | < 50 | Dose-dependent effect | 3.2 | Active | < 50 | 6 | < 50 | < 50 | 51 | Dose-dependent effect | N#Cc1ccc(-c2noc(-c3cc(F)cc(C#N)c3)n2)nc1 | inhibition [20]: Dose-dependent effect; inhibition [21]: < 50%; Activity [22]: < 50%; Tmax [23]: 3 h; Kp [24]: 1; Vd [25]: 2 L/kg; Activity [26]: < 50%; clearance [27]: 4 mL/min/kg; Activity [28]: < 50%; Cmax [29]: 500 nM
2 | < 50 | < 50 | inactive | 7.6 | < 50 | < 50 | < 50 | < 50 | < 50 | 100 | < 50 | Dose-dependent effect | 2.6 | Active | < 50 | 10 | < 50 | < 50 | 26 | Dose-dependent effect | N#Cc1cc(F)cc(-c2nc(-c3ccc(F)cn3)no2)c1 | inhibition [20]: Dose-dependent effect; inhibition [21]: < 50%; Activity [22]: < 50%; Tmax [23]: 4 h; Kp [24]: 1; Vd [25]: 1.6 L/kg; Activity [26]: < 50%; clearance [27]: 5.17 mL/min/kg; Activity [28]: < 50%; Cmax [29]: 460 nM
